Source: ChEMBL document CHEMBL2424523, “2,3,9- and 2,3,11-trisubstituted tetrahydroprotoberberines as D2 dopaminergic ligands” (Eur J Med Chem, 2013)
pKi: −log10 of the molar value.

Key:
[1] = Induction of apoptosis in human neutrophil at 0.1 uM after 24 hrs by annexin V-FITC/propidium iodide staining-based flow cytometric analysis; format: cell-based
Outline: (§1)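 Freshly isolated human blood neutrophils (Ficoll-Hypaque, healthy-donor buffy coats) at 2 x 10^6 cells/mL in supplemented RPMI. Cultured 24 h at 37 °C, 5% CO2, with or without compound. Annexin V-FITC/PI flow cytometry on 1 x 10^4 cells. Early apoptotic = annexin V+/PI−, late apoptotic/necrotic = V+/PI+, viable = V−/PI−. Mean ± SEM, n=3.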

[2] = Cytotoxicity against human neutrophil assessed as cell viability at 0.1 uM after 24 hrs by MTT assay; format: cell-based
Outline: (§2)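 Human peripheral blood neutrophils isolated from healthy-donor buffy coats by Ficoll-Hypaque, plated at 2 x 10^5 cells/mL in RPMI. Concentrations chosen from D2 Ki. Incubated 24 h at 37 °C, 5% CO2. MTT (1 mg/mL solution) added for 60 min, formazan dissolved in DMSO, absorbance read at 570/630 nm. Mean ± SEM, n=3.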

[3] = species: Rattus norvegicus; assay: Selectivity ratio of Ki for dopamine D1 receptor in rat striatal membranes to Ki for dopamine D2 receptor in rat striatal membranes; format: cell membranes; settings: Membrane
Outline: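 Ratio Ki(D1)/Ki(D2) from striatal membrane displacement assays: [3H]SCH 23390 at 0.25 nM (D1) and [3H]raclopride at 0.5 nM (D2), each incubated 1 h at 25 °C, with filtration and scintillation counting. Ki data are from 3-5 experiments.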

[4] = target: D(1A) dopamine receptor (Rattus norvegicus, UniProt P18901); assay: Displacement of [3H]-SCH 23390 from dopamine D1 receptor in rat striatal membranes after 1 hr by liquid scintillation counting analysis; format: cell membranes, Membrane; settings: for pKi: read-out: Ki; for Ki: read-out: pKi (converted)
Outline: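 Striatal membranes washed twice by centrifugation at 20000g in Tris-HCl (50 mM, pH 7.4), then resuspended in Tris with 5 mM MgSO4, 0.5 mM EDTA and 0.02% ascorbate. 100 µg protein incubated 1 h at 25 °C with 0.25 nM [3H]SCH 23390. Nonspecific binding defined with 30 µM SK&F 38393. Filtered on GF/B, scintillation counted. Mean ± SEM of 3-5 experiments.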

[5] = target: D(2) dopamine receptor (Rattus norvegicus, UniProt P61169); assay: Displacement of [3H]-raclopride from dopamine D2 receptor in rat striatal membranes after 1 hr by liquid scintillation counting analysis; format: cell membranes, Membrane; settings: for pKi: read-out: Ki; for Ki: read-out: pKi (converted)
Outline: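 200 µg protein incubated 1 h at 25 °C with 0.5 nM [3H]raclopride. Nonspecific binding defined with 50 µM apomorphine. GF/B filtration, scintillation counting. Mean ± SEM of 3-5 experiments.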

[6] = Cytotoxicity against human neutrophil assessed as cell survival at 0.1 uM after 24 hrs by annexin V-FITC/propidium iodide staining-based flow cytometric analysis; outline: as §1
[7] = Cytotoxicity against human neutrophil assessed as cell viability at 3 uM after 24 hrs by MTT assay; format: cell-based; outline: as §2
[8] = Cytotoxicity against human neutrophil assessed as cell viability at 10 uM after 24 hrs by MTT assay; format: cell-based; outline: as §2
[9] = Cytotoxicity against human neutrophil assessed as cell viability at 0.3 uM after 24 hrs by MTT assay; format: cell-based; outline: as §2
[10] = Cytotoxicity against human neutrophil assessed as cell viability at 100 uM after 24 hrs by MTT assay; format: cell-based; outline: as §2

Sequence of D(1A) dopamine receptor (P18901 whole entry): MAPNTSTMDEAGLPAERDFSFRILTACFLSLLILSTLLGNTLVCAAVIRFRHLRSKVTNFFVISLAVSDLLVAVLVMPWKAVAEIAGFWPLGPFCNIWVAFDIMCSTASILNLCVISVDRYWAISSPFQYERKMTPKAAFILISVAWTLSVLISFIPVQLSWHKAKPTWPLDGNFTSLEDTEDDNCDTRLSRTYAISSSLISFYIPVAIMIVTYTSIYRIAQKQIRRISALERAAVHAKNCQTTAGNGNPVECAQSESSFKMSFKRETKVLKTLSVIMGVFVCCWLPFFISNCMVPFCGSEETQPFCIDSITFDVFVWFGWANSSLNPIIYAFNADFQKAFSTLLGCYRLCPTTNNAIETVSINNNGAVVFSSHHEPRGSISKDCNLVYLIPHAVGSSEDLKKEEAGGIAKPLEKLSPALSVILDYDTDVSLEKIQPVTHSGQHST
Sequence of D(2) dopamine receptor (P61169 whole entry): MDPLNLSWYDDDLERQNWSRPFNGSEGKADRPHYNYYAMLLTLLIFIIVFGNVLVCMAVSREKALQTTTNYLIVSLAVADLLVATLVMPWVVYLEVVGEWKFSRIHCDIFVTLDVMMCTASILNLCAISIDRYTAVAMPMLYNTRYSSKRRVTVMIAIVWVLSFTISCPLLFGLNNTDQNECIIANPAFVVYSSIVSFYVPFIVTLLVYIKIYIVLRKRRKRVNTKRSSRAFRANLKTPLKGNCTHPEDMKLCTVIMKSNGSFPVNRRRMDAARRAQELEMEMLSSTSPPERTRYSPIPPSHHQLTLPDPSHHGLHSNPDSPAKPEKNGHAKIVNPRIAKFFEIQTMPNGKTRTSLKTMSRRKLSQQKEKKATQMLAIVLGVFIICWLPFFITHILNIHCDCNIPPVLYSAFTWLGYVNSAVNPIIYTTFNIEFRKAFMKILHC

Row | Compound | Activity [1] | Activity [2] | Ratio Ki [3] | pKi [4] | Ki [4] [µM] | pKi [5] | Ki [5] [µM] | Activity [6] | Activity [7] | Activity [8] | Activity [9] | Activity [10]
1 | COc1ccc2c(c1)CC1c3cc(O)c(O)cc3CCN1C2 (configuration not stated) | Non-toxic | Non-toxic | 14.2 | 5.96 | 0.955 | 7.11 | 0.0741 | Non-toxic |  |  |  | 
2 | Oc1ccc2c(c1)CC1c3cc(O)c(O)cc3CCN1C2 (configuration not stated) |  |  | 7.5 | 5.53 | 2.63 | 6.40 | 0.389 |  | Non-toxic |  |  | 
3 | COc1ccc2c(c1)CC1c3cc(OC)c(Cl)cc3CCN1C2 (configuration not stated) |  |  | 0.9 | 5.74 | 1.74 | 5.69 |  |  | Non-toxic |  |  | 
4 | COc1ccc2c(c1)CC1c3cc(OC)c(OC)cc3CCN1C2 (configuration not stated) |  |  | 0.5 | 5.37 | 4.17 | 5.07 | 5.13 |  |  | Non-toxic |  | 
5 | Oc1ccc2c(c1)CC1c3cc(O)c(Cl)cc3CCN1C2 (configuration not stated) |  |  | 0.6 | 6.97 |  | 6.73 |  |  |  |  | Non-toxic | 
6 | COc1ccc2c(c1)CC1c3cc4c(cc3CCN1C2)OCO4 (configuration not stated) |  |  | 1.8 | 5.62 | 1.7 | 5.88 | 1.15 |  | Non-toxic |  |  | 
7 | Oc1cc2c(cc1O)C1Cc3cccc(O)c3CN1CC2 (configuration not stated) | Non-toxic | Non-toxic |  | 5.42 | 3.47 | 7.03 | 0.0851 | Non-toxic |  |  |  | 
8 | COc1ccc2c(c1)CC1c3cc(OCc4ccccc4)c(OCc4ccccc4)cc3CCN1C2 (configuration not stated) |  |  | 1 | 4.39 |  | 4.39 | 41.7 |  |  |  |  | Non-toxic
9 | Oc1ccc2c(c1)CC1c3cc4c(cc3CCN1C2)OCO4 (configuration not stated) |  |  | 4.4 | 4.48 | 32.4 | 5.12 | 6.92 |  |  | Non-toxic |  | 
10 | COc1cc2c(cc1OC)C1Cc3cccc(OC)c3CN1CC2 (configuration not stated) |  |  | 10 | 5.41 | 3.63 | 6.41 | 0.363 |  | Non-toxic |  |  | 
11 | Oc1cccc2c1CN1CCc3cc4c(cc3C1C2)OCO4 (configuration not stated) | Non-toxic | Non-toxic | 10 | 6.46 | 0.339 | 7.46 | 0.0282 | Non-toxic |  |  |  | 
